In ChEMBL document CHEMBL1268848, “Selenium-containing analogs of SAHA induce cytotoxicity in lung cancer cells” (Bioorg Med Chem Lett, 2010):
Calls of active or inactive are those of the source. No cut-off for these calls is given here.

Columns and labels:
A549 [1] = experiment: Induction of autophagy in human A549 cells assessed as increase in LC3II after 3 hrs relative to control; format: functional, cell-based
How it was run: (§1)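 A549 cells given 5 μM compound, with DMSO-treated controls, and harvested at times from 0 to 24 h. Lysis buffer: 20 mM Tris pH 7.4, 150 mM NaCl, 1 mM EDTA/EGTA, 1% Triton X-100, NaF, Na3VO4 and protease inhibitors, 10 min at 4°C. 10 μg protein run on SDS-PAGE and immunoblotted for LC3B, with actin as loading reference.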

NCI-H522 = experiment: Cytotoxicity against human NCI-H522 by SRB assay; format: functional, cell-based
How it was run: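 SRB cytotoxicity assay after 24 h drug exposure. Cells grown in DMEM with 10% FBS and penicillin/streptomycin at 37 °C under 5% CO2. Compounds taken from 10 mM DMSO stocks and diluted in medium over 0.1–50 μM, final DMSO 0.2%, with DMSO-only controls. IC50 obtained by non-linear regression of dose-response curves.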

[2] = molecular target: RAC-alpha serine/threonine-protein kinase (Homo sapiens) (UniProt P31749); experiment: Inhibition of AKT phosphorylation in human A549 at 5 uM after 24 hrs by Western blot analysis; format: functional
How it was run: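 A549 cells treated 24 h with 5 μM compound, with DMSO controls. Lysed in Tris pH 7.4/NaCl/EDTA/EGTA/1% Triton X-100 buffer containing NaF, Na3VO4 and protease inhibitors, 10 min at 4°C, then cleared at 14,000 xg. 10 μg protein by BCA run on SDS-PAGE and blotted to PVDF. Probed with anti-pAKT and compared with pan-AKT.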

NCI-H460 = experiment: Cytotoxicity against human NCI-H460 by SRB assay; format: functional, cell-based
A549 [3] = experiment: Cytotoxicity against human A549 cells by SRB assay; format: functional, cell-based
NCI-H2126 = experiment: Cytotoxicity against human NCI-H2126 by SRB assay; format: functional, cell-based
NCI-H23 = experiment: Cytotoxicity against human NCI-H23 by SRB assay; format: functional, cell-based
NCI-H1299 = experiment: Cytotoxicity against human NCI-H1299 by SRB assay; format: functional, cell-based
NCI-H226 = experiment: Cytotoxicity against human NCI-H226 by SRB assay; format: functional, cell-based
Homo sapiens = species on record: Homo sapiens; settings: at 5 µM
[4] = Cytotoxicity against human H441 by SRB assay; format: functional; settings: NCI-H441
A549 [5] = experiment: Induction of autophagy in human A549 cells assessed as increase in LC3II after 24 hrs relative to control; format: functional, cell-based; how it was run: as §1

Chain of RAC-alpha serine/threonine-protein kinase (Homo sapiens) (P31749 whole entry): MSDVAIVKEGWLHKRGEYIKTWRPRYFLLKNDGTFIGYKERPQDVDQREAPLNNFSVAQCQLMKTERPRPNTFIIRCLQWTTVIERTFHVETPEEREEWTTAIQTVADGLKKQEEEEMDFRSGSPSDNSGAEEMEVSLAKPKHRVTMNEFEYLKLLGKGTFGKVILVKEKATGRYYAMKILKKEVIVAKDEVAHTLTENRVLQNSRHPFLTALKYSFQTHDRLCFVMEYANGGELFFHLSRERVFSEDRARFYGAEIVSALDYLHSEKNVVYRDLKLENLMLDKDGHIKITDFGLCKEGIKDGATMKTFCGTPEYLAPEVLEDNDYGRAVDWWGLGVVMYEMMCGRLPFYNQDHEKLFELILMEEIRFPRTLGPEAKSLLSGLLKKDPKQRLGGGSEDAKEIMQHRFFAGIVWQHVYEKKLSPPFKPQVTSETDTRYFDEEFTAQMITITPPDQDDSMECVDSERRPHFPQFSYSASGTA

SMILES	Activity (A549 [1])	IC50 (NCI-H522) [nM]	inhibition [2]	IC50 (NCI-H460) [nM]	IC50 (A549 [3]) [nM]	IC50 (NCI-H2126) [nM]	IC50 (NCI-H23) [nM]	IC50 (NCI-H1299) [nM]	IC50 (NCI-H226) [nM]	inhibition (Homo sapiens)	IC50 [4] [nM]	Activity (A549 [5])
O=C(CCCCCCC(=O)Nc1ccccc1)NO [VORINOSTAT]	inactive	832	inactive									
N#C[Se]CCCCCC(=O)Nc1ccccc1	Active	779	Active	1460	653	928	271	923	1050	Active	449	Active
O=C(CCCCC[Se][Se]CCCCCC(=O)Nc1ccccc1)Nc1ccccc1	Active	188	Active	2130	370	1090	279	438	1730	Active	92	Active
